Assay results as given in ChEMBL document CHEMBL1121550, “Amino acid and dipeptide derivatives of daunorubicin. 1. Synthesis, physicochemical properties, and lysosomal digestion” (J Med Chem, 1980).

Assays:
Nucleic Acid [1] = experiment: Apparent binding affinity to herring sperm DNA at 25 degree Celsius in PBS buffer with pH 7.4; format: nucleic-acid assay; conditions: Clupeidae
Outline: (§1)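 Spectral titration: drug at 200 µg/mL in PBS pH 7.4 (NaCl 137 mM, KCl 3 mM, Na2HPO4 8 mM, KH2PO4 1.5 mM) titrated with 0.05–2.00 mL highly polymerized herring sperm DNA (2.34 mg/mL in 0.9% NaCl), made to 4.0 mL. Free and bound drug estimated from absorbance at 475 nm; Scatchard plot (nx/Df vs nx) yields Ka and nmax.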

Nucleic Acid [2] = experiment: Maximal binding (nmax) sites to herring sperm DNA. Estimated from Scatchard plots; format: nucleic-acid assay; conditions: Clupeidae; outline: as §1

SMILES: COc1cccc2c1C(=O)c1c(O)c3c(c(O)c1C2=O)C[C@@](O)(C(C)=O)C[C@@H]3OC1CC(NC(=O)C(N)CC(C)C)C(O)C(C)O1 (stereo partly drawn)
- Ka (Nucleic Acid [1]): 130000 M⁻¹
- Maximal binding (Nucleic Acid [2]): 0.2

SMILES: COc1cccc2c1C(=O)c1c(O)c3c(c(O)c1C2=O)C[C@@](O)(C(C)=O)C[C@@H]3O[C@H]1C[C@H](NC(=O)[C@H](C)NC(=O)[C@@H](N)CC(C)C)[C@H](O)[C@H](C)O1
- Ka (Nucleic Acid [1]): 40000 M⁻¹
- Maximal binding (Nucleic Acid [2]): 0.12

SMILES: COc1cccc2c1C(=O)c1c(O)c3c(c(O)c1C2=O)C[C@@](O)(C(C)=O)C[C@@H]3OC1CC(NC(=O)C(CC(C)C)NC(=O)CN)C(O)C(C)O1 (stereo partly drawn)
- Ka (Nucleic Acid [1]): 30000 M⁻¹
- Maximal binding (Nucleic Acid [2]): 0.14

SMILES: COc1cccc2c1C(=O)c1c(O)c3c(c(O)c1C2=O)C[C@@](O)(C(C)=O)C[C@@H]3O[C@H]1C[C@H](NC(=O)[C@H](C)N)[C@H](O)[C@H](C)O1
- Ka (Nucleic Acid [1]): 90000 M⁻¹
- Maximal binding (Nucleic Acid [2]): 0.19

SMILES: COc1cccc2c1C(=O)c1c(O)c3c(c(O)c1C2=O)C[C@@](O)(C(C)=O)C[C@@H]3O[C@H]1C[C@H](NC(=O)[C@H](CC(C)C)NC(=O)[C@H](C)N)[C@H](O)[C@H](C)O1
- Ka (Nucleic Acid [1]): 20000 M⁻¹
- Maximal binding (Nucleic Acid [2]): 0.17

SMILES: COc1cccc2c1C(=O)c1c(O)c3c(c(O)c1C2=O)C[C@@](O)(C(C)=O)C[C@@H]3OC1CC(NC(=O)CN)C(O)C(C)O1 (stereo partly drawn)
- Ka (Nucleic Acid [1]): 130000 M⁻¹
- Maximal binding (Nucleic Acid [2]): 0.16

SMILES: CCC(C)C(N)C(=O)NC1CC(O[C@H]2C[C@](O)(C(C)=O)Cc3c(O)c4c(c(O)c32)C(=O)c2c(OC)cccc2C4=O)OC(C)C1O (stereo partly drawn)
- Ka (Nucleic Acid [1]): 110000 M⁻¹
- Maximal binding (Nucleic Acid [2]): 0.19

SMILES: COc1cccc2c1C(=O)c1c(O)c3c(c(O)c1C2=O)C[C@@](O)(C(C)=O)C[C@@H]3OC1CC(NC(=O)C(N)C(C)C)C(O)C(C)O1 (stereo partly drawn)
- Ka (Nucleic Acid [1]): 110000 M⁻¹
- Maximal binding (Nucleic Acid [2]): 0.18

SMILES: COc1cccc2c1C(=O)c1c(O)c3c(c(O)c1C2=O)C[C@@](O)(C(C)=O)C[C@@H]3O[C@H]1C[C@H](N)[C@H](O)[C@H](C)O1
- Ka (Nucleic Acid [1]): 310000 M⁻¹
- Maximal binding (Nucleic Acid [2]): 0.16
